# Measurements as given in ChEMBL document CHEMBL4818983, “Structure-activity relationship and hypoglycemic activity of tricyclic matrines with advantage of treating diabetic nephropathy” (Eur J Med Chem, 2020).
# Activity calls are given as the source filed them. No cut-off for these calls is given here.
# Assays:
# [1] = tested on: Mus musculus; experiment: Antidiabetic activity in KK-Ay mouse assessed as effect on glycosylated haemoglobin level at 100 mg/kg, po for 50 days by glucose oxidase method (reference value: 8.74 +/- 1.08%); format: functional; conditions: time 50 day
# Outline: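 Lipogenic-diet KK-Ay mice given 50 or 100 mg/kg compound or 5 mg/kg rosiglitazone orally for 50 days, C57BL/6J as normal controls. Fasting blood glucose, glycosylated haemoglobin, AGE, insulin, HOMA-IR, cholesterol, LDL-c, TG, serum creatinine and BUN determined. Mean ± SD, 8-9 mice per group.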
# [2] = tested on: Mus musculus; experiment: Antidiabetic activity in KK-Ay mouse assessed as effect on HOMA-IR level at 50 mg/kg, […] by ELISA (reference value: 137 +/- 18.4); format: functional
# [3] = tested on: Mus musculus; experiment: Anti-diabetic activity in overnight fasted diabetic KK-Ay mouse assessed as reduction in blood glucose AUC at 5 mg/kg, po […] measured after 35 days by oral glucose tolerance test; format: functional, organism-based
# Outline: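 KK-Ay mice orally treated with 50 or 100 mg/kg compound or 5 mg/kg rosiglitazone, C57BL/6J as normal controls. After 35 days of treatment, oral glucose tolerance test and insulin tolerance test run. Blood glucose plotted against time, AUC calculated. Mean ± SD, 8-9 mice per group.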
# [4] = Effect on high fat diet-fed KK-Ay mouse model of obesity and diabetes assessed as food intake at 50 mg/kg, po (reference value: 5.67 +/- 0.55 g/day); format: ADME, organism-based; conditions: in vivo
# Outline: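 KK-Ay mice on lipogenic diet, with C57BL/6J mice as normal controls, dosed orally at 50 or 100 mg/kg (test) or 5 mg/kg (RGZ). Food intake (g/day), water intake (mL/day) and body weight recorded before and after treatment; body weight gain calculated. Mean±SD, 8-9 mice per group.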
# [5] = tested on: Mus musculus; experiment: Anti-diabetic activity in high fat diet-fed KK-Ay mouse model of obesity and diabetes assessed as reduction in total protein level in urine at 50 to 100 mg/kg, po measured after 24 hrs; format: functional, organism-based; conditions: dose 50-100 mg/kg
# Outline: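 Before study end, 24-h urine collected from C57BL/6J controls and KK-Ay mice (untreated, oral 50 or 100 mg/kg compound, or 5 mg/kg rosiglitazone). Volume, glucose, total protein and microalbumin measured by kits. Mean ± SD, 8-9 mice per group, vs C57BL/6J or untreated KK-Ay.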
# [6] = tested on: L6; experiment: Induction of glycolysis in rat L6 cells assessed as increase in lactate release at 10 to 40 uM measured after 24 hrs; conditions: dose 10-40 µM
structure (smiles),measurement,setting,value
CCCC[C@@H]1[C@H]2CCCN3CCC[C@@H](CN1S(=O)(=O)c1ccc(C(F)(F)F)cc1)[C@@H]23,Activity,[1],6.75%
same,Activity,[2],74.3
same,Activity,[3],Active
same,Activity,[4],5.2 g/day
same,Activity,[5],Active
same,Activity,[6],Dose-Dependent Effect
